Reference: ChEMBL document CHEMBL4196132, “Alkaloids with Immunosuppressive Activity from the Bark of Pausinystalia yohimbe” (J Nat Prod, 2018)
Calls of active or inactive are those of the source. The rule behind the calls is not given here.

Legend:
Format in all cases: functional, cell-based
[1] = tested on: HT-29; experiment: Cytotoxicity against human HT-29 cells assessed as reduction in cell viability at 100 uM after 24 hrs by MTT assay
Procedure, shortened: (§1)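 Human cancer lines grown in DMEM or RPMI-1640 with 10% FBS plus penicillin–streptomycin, 5% CO2, 37 °C. MTT read-out, viable-cell percentage measured at 490 nm. Doxorubicin hydrochloride as positive control.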

[2] = tested on: MCF7; experiment: Cytotoxicity against human MCF7 cells assessed as reduction in cell viability at 100 uM after 24 hrs by MTT assay; procedure, shortened: as §1
[3] = tested on: HeLa; experiment: Cytotoxicity against human HeLa cells assessed as reduction in cell viability at 100 uM after 24 hrs by MTT assay; procedure, shortened: as §1
[4] = tested on: HepG2; experiment: Cytotoxicity against human HepG2 cells assessed as reduction in cell viability at 100 uM after 24 hrs by MTT assay; procedure, shortened: as §1
[5] = tested on: B-cell line; experiment: Immunosuppressive activity in C57BL/6 mouse B cells assessed as inhibition of LPS-induced cell proliferation by MTT assay; conditions: C57BL/6, B-cell
Procedure, shortened: (§2)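 Splenocytes from male C57BL/6 mice (6–8 weeks), red cells lysed, in RPMI 1640 with 10% FBS. 5 × 10^5 cells per well, 5% CO2, 37 °C, 24 h. Stimulated with ConA 5 μg/mL (T cells) or LPS 10 μg/mL (B cells). MTT added for 4 h, pellet dissolved in DMSO, read at 490 nm. CsA and MMF as positive controls.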

[6] = tested on: Murine T-cell line; experiment: Immunosuppressive activity in C57BL/6 mouse T cells assessed as inhibition of ConA-induced cell proliferation by MTT assay; conditions: C57BL/6, T-cell; procedure, shortened: as §2

SMILES	Activity [1]	Activity [2]	Activity [3]	Activity [4]	IC50 [5]	IC50 [6]
C=C[C@H]1CN2CC[C@]3(C(=O)Nc4ccccc43)[C@@H]2C[C@@H]1/C(=C\OC)C(=O)OC	inactive	inactive	inactive	inactive	–	–
CC[C@@H]1CN2CC[C@@]3(C(=O)Nc4ccccc43)[C@@H]2C[C@@H]1/C(=C\OC)C(=O)OC	inactive	inactive	inactive	inactive	–	–
C=C[C@H]1C[N@+]2([O-])CCc3c([nH]c4ccccc34)[C@@H]2C[C@@H]1/C(=C\OC)C(=O)OC	inactive	inactive	inactive	inactive	–	–
CC[C@@H]1CN2CCc3c([nH]c4ccccc34)C2=C2OC(=O)C(C(=O)OC)=C21	inactive	inactive	inactive	inactive	–	–
CC[C@@H]1CN2CCc3c([nH]c4ccccc34)[C@@H]2C[C@@H]1/C(=C\OC)C(=O)OC	inactive	inactive	inactive	inactive	–	–
COC(=O)[C@H]1[C@H]2C[C@H]3c4[nH]c5ccccc5c4CCN3C[C@@H]2CC[C@@H]1O [CORYNANTHEINE]	inactive	inactive	inactive	inactive	40.5 µM	27.6 µM
CC[C@H]1CN2CCc3c([nH]c4ccccc34)[C@@H]2C[C@@H]1/C(=C\OC)C(=O)OC (stereo in doubt; 13)	inactive	inactive	inactive	inactive	–	–
C=C[C@H]1CN2CCc3c([nH]c4ccccc34)[C@@H]2C[C@@H]1/C(=C\OC)C(=O)OC	inactive	inactive	inactive	inactive	13.5 µM	16.8 µM
CC[C@@H]1CN2CC[C@]3(C(=O)Nc4ccccc43)[C@@H]2C[C@@H]1/C(=C\OC)C(=O)OC	inactive	inactive	inactive	inactive	–	–
CC[C@H]1C[N@@+]2([O-])CCc3c([nH]c4ccccc34)[C@@H]2C[C@@H]1/C(=C\OC)C(=O)OC	inactive	inactive	inactive	inactive	–	–
CC[C@@H]1C[N@+]2([O-])CCc3c([nH]c4ccccc34)[C@@H]2C[C@@H]1/C(=C\OC)C(=O)OC	inactive	inactive	inactive	inactive	–	–
CC[C@@H]1C[N@@+]2([O-])CCc3c([nH]c4ccccc34)[C@@H]2C[C@@H]1/C(=C\OC)C(=O)OC	inactive	inactive	inactive	inactive	–	–
C=C[C@H]1C[N@@+]2([O-])CCc3c([nH]c4ccccc34)[C@@H]2C[C@@H]1/C(=C\OC)C(=O)OC	inactive	inactive	inactive	inactive	–	–
CC[C@H]1CN2CCc3c([nH]c4ccccc34)[C@@H]2C[C@@H]1/C(=C\OC)C(=O)OC (stereo in doubt; 14)	inactive	inactive	inactive	inactive	–	–
C=C[C@@H]1CN2CC[C@@]3(C(=O)Nc4ccccc43)[C@@H]2C[C@@H]1/C(=C\OC)C(=O)OC	inactive	inactive	inactive	inactive	–	–
CC[C@@H]1CN2C=Cc3c([nH]c4ccccc34)C2=C2OC(=O)C(C=O)=C21	inactive	inactive	inactive	inactive	–	–
